# This sample holds only a part of the variants without activity.
# B1: tRNA (parent)
# chain: GUUCCGUUGGCGUAAUGGUAACGCGUCUCCCUCCUAAGGAGAAGACUGCGGGUUCGAGUCCCGUACGGAACG
# Variants of: B1
# Assay: yeast fitness relative to wild type (ratio to wild type); higher = fitter; tRNA-Arg(CCU), competitive growth, 37 C, YPD
# Method in brief: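 Genotype frequency changes were the basis for Darwinian fitness relative to wild type. The frequencies came from 100-nucleotide paired-end sequencing of gene amplicons from the start population and each end population of pooled yeast strains with tRNA-Arg(CCU) gene variants at the native locus. Competition ran in YPD at 37°C for 24 hours in six replicates, genotypes needed ≥ 100 starting reads, and estimates < 0.5 were set to 0.5.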
row,Variant,yeast fitness
1,U13A U19C C24G G25A G39C A40C G51C,≤ 0.5
2,U13A C62G,0.78
3,U13A C62A,0.668
4,U13A C29U A40C A69U,≤ 0.5
5,U13C C31U U54C G58C C61A A69U,≤ 0.5
6,U13A G51C,0.58
7,U13C C61A G67A,≤ 0.5
8,U13C A45U A57G,≤ 0.5
9,U13C A43U A70C,0.679
10,U13C A40C C66A,0.567
11,U13C C29G A45U C62U,≤ 0.5
12,U13C C30U A40G C55A G63C A65C,≤ 0.5
13,U13C C22G C27A G51C A70U,≤ 0.5
14,U13C C55U,0.837
15,U13C A40G G63A G67A,≤ 0.5
16,U13C C30G U35C,≤ 0.5
17,U13A C30U G58C,≤ 0.5
18,U13C C22U G38C A70U,≤ 0.5
19,U13A U32A,0.69
20,U13A U32C,0.875
21,U13C A43G G52C,≤ 0.5
22,U13A G18C A36G G41C,0.706
23,U13C A36G A40C,0.61
24,U13A U28C C55A,0.595

row,Variant,yeast fitness
1,U13C C34U,0.668
2,U13C A15U C61U A65C,≤ 0.5
3,U13C A65U,1.02
4,U13C A65C,0.873
5,U13A U19A C34U A42C A43U,≤ 0.5
6,U13A C46G U53C C62U A69C,≤ 0.5
7,U13A U35C A36C A37U G50C,≤ 0.5
8,U13C C22U C27U A37C A57G,≤ 0.5
9,U13C C29U G56C,≤ 0.5
10,U13C A21G U35A C55U A65G,≤ 0.5
11,U13A C29A C31G,0.524
12,U13C A15U U16A U19A,≤ 0.5
13,U13C C22U,0.932
14,U13A U28A C30G C46U G56C C61G,≤ 0.5
15,U13C C31U G56C,≤ 0.5
16,U13A C33A A36U G68C,≤ 0.5
17,U13C A15G C22G,0.571
18,U13A U54C C62U G68C,≤ 0.5
19,U13A U19C A20U C29G C33G A37G C49U,≤ 0.5
20,U13C A36C C55U G68C,≤ 0.5
21,U13C C60G A69C,≤ 0.5
22,U13C C30A G38A C55A A65C,≤ 0.5
23,U13A U53C U59A U64A A70C,≤ 0.5
24,U13C C29A C33G U35C G51A,0.503

row,Variant,yeast fitness
1,U13A G23C C24G G50A,≤ 0.5
2,U13C A20U,1.12
3,U13A G23A U35G U59C,0.528
4,U13C A20C A42U,0.558
5,U13C A36G C62U,0.693
6,U13C A45U G63C,≤ 0.5
7,U13C C33A A36C G63C C66G,≤ 0.5
8,U13A U32C A65G,0.705
9,U13A G17C C31A,0.623
10,U13A C31G A42G,0.699
11,U13C A14U G41C G48C,≤ 0.5
12,U13C A21G,1.09
13,U13C A36C G67U,0.637
14,U13A U16A C61G,≤ 0.5
15,U13C C24U,1.01
16,U13C C24A,0.69
17,U13C A37U C62A,≤ 0.5
18,U13C C31U A43G C60G,≤ 0.5
19,U13C A21G A42U A57U C62U,≤ 0.5
20,U13A G25C C27A C30G A40C C60U C66G,≤ 0.5
21,U13C A42U U54C,0.592
22,U13C C31G U47G U53G C61U G68A,0.591
23,U13A U32C A40C G67A,≤ 0.5
24,U13C A15G A65C,0.583

row,Variant,yeast fitness
1,U13A C61U,0.786
2,U13A C61A,0.706
3,U13A G17A,0.764
4,U13A U28C G56A,0.805
5,U13C A20C G48C A57G,≤ 0.5
6,U13A U19A,0.828
7,U13A C30U U47A U59A C60U C62G C66U,0.55
8,U13C A20G C46U U47A A70U,≤ 0.5
9,U13A C49G,1.01
10,U13C A43U C60G,0.546
11,U13A U28C C60A,0.551
12,U13A G41A A42C G50C A70G,≤ 0.5
13,U13C A36C C61A,0.651
14,U13C C46G C62G,≤ 0.5
15,U13C A37G C60A A65U,≤ 0.5
16,U13A C30U C33A U35C,0.558
17,U13A U28C U64A,0.718
18,U13C C61G G67U,0.6
19,U13A C30U C34U A42G G63A,≤ 0.5
20,U13A G23C C61A C62A,0.726
21,U13A G18C C27U A40G G41A A45U,≤ 0.5
22,U13C A36G,1.01
23,U13C A36C,0.643
24,U13A U59A U64A A70C,0.511

row,Variant,yeast fitness
1,U13C A37G G58A,0.647
2,U13A G18C A36G G41C U47A,≤ 0.5
3,U13C C66G,0.742
4,U13C C66A,0.556
5,U13A C61G A70G,0.6
6,U13A C33G A36G C49A,≤ 0.5
7,U13C A45C G50U A57G,≤ 0.5
8,U13A C30U U47A U59A C60U C62G,≤ 0.5
9,U13A C60G G67A,≤ 0.5
10,U13C C31A G56C,0.57
11,U13C A15G A43U,0.752
12,U13C C27G A37U C60A,0.727
13,U13A U16A C49A C61U C62G,≤ 0.5
14,U13C C49G G50C A65U,≤ 0.5
15,U13A U16A C24G C33G C62G,≤ 0.5
16,U13C A70G,1.03
17,U13C A70U,0.945
18,U13C C30U C33U A69U A70G,0.568
19,U13A C61A G68A,≤ 0.5
20,U13A G38C,0.619
21,U13A C46A U64C,0.609
22,U13A G23A G67C,0.535
23,U13C C30G,0.578
24,U13C C30A,0.825

row,Variant,yeast fitness
1,U13C C31U,1.01
2,U13C C31A,0.901
3,U13A G38C A69C,0.524
4,U13A U32A C60G,≤ 0.5
5,U13A G41A G48A U53C,≤ 0.5
6,U13C A37U A42U C66A A69C,≤ 0.5
7,U13C C22G G38C A45U C49G,≤ 0.5
8,U13C A43U A69C,0.766
9,U13C A14G A42C C62G,≤ 0.5
10,U13C A14U A36U G38A A43U G67A,≤ 0.5
11,U13C A42U U47C G51A A70C,≤ 0.5
12,U13A G23A A36C G38A A65G,≤ 0.5
13,U13A C30G C31U C33G,≤ 0.5
14,U13C C60U,0.725
15,U13C C60A,0.685
16,U13C C29A A37U C49A,≤ 0.5
17,U13A G56C A65C,≤ 0.5
18,U13A C33G U54A U59A,≤ 0.5
19,U13A C27U G56A,0.97
20,U13A G48C,1.1
21,U13A C29G G48C,≤ 0.5
22,U13A U54A A69U,0.529
23,U13C C22U G38C A57U,≤ 0.5
24,U13C C22U G38C A57C,0.599

row,Variant,yeast fitness
1,U13A U32G A45G A70G,≤ 0.5
2,U13C A42G G56U,≤ 0.5
3,U13A U26G C29U,≤ 0.5
4,U13C C30U C33U,0.537
5,U13A G58C A69U,1.04
6,U13C A43G A45U,0.587
7,U13C C22U C27U A37C G67A,≤ 0.5
8,U13C C29U,0.831
9,U13A U32C U54G C62U,≤ 0.5
10,U13A U32A A37U G41A,≤ 0.5
11,U13A G58C C60U C66G,0.574
12,U13A U47A,0.872
13,U13A U47C,0.774
14,U13C C34G C46U A57U C60G A65C,≤ 0.5
15,U13A U28C C60G C66G,0.6
16,U13A C61U A70G,0.633
17,U13A C61U A70U,0.708
18,U13A C29U A40C,0.54
19,U13A C49A G63A,≤ 0.5
20,U13A C33A U54C,≤ 0.5
21,U13A U16A C61U G63C,≤ 0.5
22,U13C C31U C62A G63A,≤ 0.5
23,U13C A14U G41C,0.603

# Source: the RNAGym collection of RNA variant scans (doi:10.1126/science.aae0568)
